Converted amounts (≈) assume the structure as drawn.
Legend:
[1] = test system: Enterococcus faecalis; experiment: Antibacterial activity against vancomycin-resistant Enterococcus faecalis NCTC 12201 after 20 hrs by broth microdilution method; type: functional; conditions: NCTC 12201, 20 h
Summary of the method: (§1)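 Broth microdilution in Tryptic Soy Broth; growth read as OD600 after 20 h. MIC taken as the lowest drug concentration giving OD600 below 0.1. Run in triplicate.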

[2] = test system: Pseudomonas aeruginosa; experiment: Ratio of MIC for Pseudomonas aeruginosa NCTC 13437 in absence of Pa-beta-N to MIC for Pseudomonas aeruginosa NCTC 13437 in presence of Pa-beta-N; type: functional
Summary of the method: (§2)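 Both MICs were by TSB broth microdilution, with an OD600 <0.1 cutoff at 20 h.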

[3] = test system: Acinetobacter baumannii; experiment: Ratio of MIC for Acinetobacter baumannii ATCC 17978 in absence of PMBN to MIC for Acinetobacter baumannii ATCC 17978 in presence of PMBN; type: functional
Summary of the method: (§3)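 Fold change: MIC without divided by MIC with 30 μg/mL PMBN. Both MICs were by TSB broth microdilution, with an OD600 <0.1 cutoff at 20 h.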

[4] = test system: Pseudomonas aeruginosa; experiment: Antibacterial activity against Pseudomonas aeruginosa PAO1 after 20 hrs in the presence of Pa-beta-N and magnesium ions by broth microdilution method; type: functional; conditions: PAO1, 20 h
Summary of the method: (§4)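 Broth microdilution in Tryptic Soy Broth, done in triplicate. Growth was read as OD600 after 20 h. MIC is the lowest drug concentration giving OD600 below 0.1.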

[5] = test system: Enterococcus faecalis; experiment: Bactericidal activity against vancomycin-resistant Enterococcus faecalis NCTC 12201 assessed as time required to kill bacteria by >6 log10CFU/ml at 4 times MIC by Miles Misra dilution method; type: functional
Summary of the method: (§5)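 Flasks of TSB inoculated at ~10^6 cfu/mL, compound added at 4 × MIC, shaken at 200 rpm and 37 °C. Samples taken at 1, 2, 4, 6 and 24 h and plated by Miles Misra dilution for CFU/mL. Bactericidal means a loss of >3 log CFU/mL. Three independent repeats, error bars SD.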

[6] = test system: Enterococcus faecalis; experiment: Antibacterial activity against vancomycin-sensitive Enterococcus faecalis NCTC 775 after 20 hrs by broth microdilution method; type: functional; conditions: NCTC 775, 20 h; summary of the method: as §4
[7] = test system: Klebsiella pneumoniae; experiment: Antibacterial activity against Klebsiella pneumoniae NCTC 13368 after 20 hrs in the presence of Pa-beta-N and magnesium ions by broth microdilution method; type: functional; conditions: NCTC 13368, 20 h; summary of the method: as §4
[8] = Cytotoxicity against human HeLa cells assessed as cell viability at 25 uM after 24 hrs by MTT assay; type: cell-based; conditions: read-out: Activity
Summary of the method: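 HeLa cells, 10000 per well, were grown at 37 °C in 5% CO2 and allowed to settle for 24 h. Compound was then added in triplicate for 24 h of continuous exposure. Viability was read by MTT colorimetry, with absorbance at 570 nm.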

[9] = test system: Pseudomonas aeruginosa; experiment: Ratio of MIC for Pseudomonas aeruginosa PAO1 in absence of PMBN to MIC for Pseudomonas aeruginosa PAO1 in presence of PMBN; type: functional; summary of the method: as §3
[10] = test system: Acinetobacter baumannii; experiment: Antibacterial activity against Acinetobacter baumannii AYE after 20 hrs in the presence of PMBN by broth microdilution method; type: functional; summary of the method: as §4
[11] = test system: Klebsiella pneumoniae; experiment: Antibacterial activity against Klebsiella pneumoniae M6 after 20 hrs in the presence of Pa-beta-N and magnesium ions by broth microdilution method; type: functional; conditions: M6, 20 h; summary of the method: as §4
[12] = test system: Staphylococcus aureus; experiment: Antibacterial activity against methicillin-resistant Staphylococcus aureus EMRSA-15 after 20 hrs by broth microdilution method; type: functional; conditions: EMRSA-15, 20 h; summary of the method: as §1
[13] = test system: Pseudomonas aeruginosa; experiment: Ratio of MIC for Pseudomonas aeruginosa NCTC 13437 in absence of PMBN to MIC for Pseudomonas aeruginosa NCTC 13437 in presence of PMBN; type: functional; summary of the method: as §3
[14] = test system: Klebsiella pneumoniae; experiment: Antibacterial activity against Klebsiella pneumoniae M6 after 20 hrs in the presence of PMBN by broth microdilution method; type: functional; conditions: M6, 20 h; summary of the method: as §4
[15] = test system: Pseudomonas aeruginosa; experiment: Antibacterial activity against Pseudomonas aeruginosa NCTC 13437 after 20 hrs in the presence of Pa-beta-N and magnesium ions by broth microdilution method; type: functional; conditions: NCTC 13437, 20 h; summary of the method: as §4
[16] = test system: Pseudomonas aeruginosa; experiment: Antibacterial activity against Pseudomonas aeruginosa NCTC 13437 after 20 hrs in the presence of PMBN by broth microdilution method; type: functional; conditions: NCTC 13437, 20 h; summary of the method: as §4
[17] = test system: Staphylococcus aureus; experiment: Antibacterial activity against methicillin-resistant Staphylococcus aureus MRSA252 after 20 hrs by broth microdilution method; type: functional; conditions: MRSA252, 20 h; summary of the method: as §1
[18] = test system: Acinetobacter baumannii; experiment: Ratio of MIC for Acinetobacter baumannii ATCC 17978 in absence of Pa-beta-N to MIC for Acinetobacter baumannii ATCC 17978 in presence of Pa-beta-N; type: functional; summary of the method: as §2
[19] = test system: Klebsiella pneumoniae; experiment: Antibacterial activity against Klebsiella pneumoniae NCTC 13368 after 20 hrs in the presence of PMBN by broth microdilution method; type: functional; conditions: NCTC 13368, 20 h; summary of the method: as §4
[20] = test system: Pseudomonas aeruginosa; experiment: Antibacterial activity against Pseudomonas aeruginosa NCTC 13437 after 20 hrs by broth microdilution method; type: functional; conditions: NCTC 13437, 20 h; summary of the method: as §4
[21] = test system: Staphylococcus aureus; experiment: Antibacterial activity against methicillin-sensitive Staphylococcus aureus ATCC 9144 after 20 hrs by broth microdilution method; type: functional; conditions: ATCC 9144, 20 h; summary of the method: as §4
[22] = Stabilization of FAM/TAMRA-labeled AT-rich DNA duplex (unknown origin) assessed as change in melting temperature at 5 uM by FRET-based assay
Summary of the method: (§6)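 FRET melting of a FAM/TAMRA-labelled AT-rich oligonucleotide, 400 nM working solution in 50 mM potassium, 50 mM cacodylate, pH 7.4. DNA was annealed at 85 °C for 6 min, then held at 25 °C for 5 h, and mixed 1:1 with sample. Fluorescence was read every 0.5 °C from 30 to 100 °C, with a 30 s hold per step. ΔTm is measured against the blank, in triplicate.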

[23] = test system: Enterococcus faecium; experiment: Antibacterial activity against vancomycin-resistant Enterococcus faecium NCTC 12204 after 20 hrs by broth microdilution method; type: functional; conditions: NCTC 12204, 20 h; summary of the method: as §1
[24] = test system: Pseudomonas aeruginosa; experiment: Antibacterial activity against Pseudomonas aeruginosa PAO1 after 20 hrs by broth microdilution method; type: functional; conditions: PAO1, 20 h; summary of the method: as §4
[25] = test system: Klebsiella pneumoniae; experiment: Antibacterial activity against Klebsiella pneumoniae NCTC 13368 after 20 hrs by broth microdilution method; type: functional; conditions: NCTC 13368, 20 h; summary of the method: as §4
[26] = test system: Klebsiella pneumoniae; experiment: Antibacterial activity against Klebsiella pneumoniae M6 after 20 hrs by broth microdilution method; type: functional; conditions: M6, 20 h; summary of the method: as §4
[27] = test system: Acinetobacter baumannii; experiment: Ratio of MIC for Acinetobacter baumannii AYE in absence of PMBN to MIC for Acinetobacter baumannii AYE in presence of PMBN; type: functional; summary of the method: as §3
[28] = test system: Acinetobacter baumannii; experiment: Antibacterial activity against Acinetobacter baumannii ATCC 17978 after 20 hrs in the presence of PMBN by broth microdilution method; type: functional; conditions: ATCC 17978, 20 h; summary of the method: as §4
[29] = test system: Klebsiella pneumoniae; experiment: Ratio of MIC for Klebsiella pneumoniae M6 in absence of Pa-beta-N to MIC for Klebsiella pneumoniae M6 in presence of Pa-beta-N; type: functional; summary of the method: as §2
[30] = test system: Staphylococcus aureus; experiment: Bactericidal activity against methicillin-resistant Staphylococcus aureus EMRSA-15 assessed as time required to kill bacteria by >6 log10CFU/ml at 4 times MIC by Miles Misra dilution method; type: functional; summary of the method: as §5
[31] = test system: Klebsiella pneumoniae; experiment: Ratio of MIC for Klebsiella pneumoniae M6 in absence of PMBN to MIC for Klebsiella pneumoniae M6 in presence of PMBN; type: functional; summary of the method: as §3
[32] = test system: Pseudomonas aeruginosa; experiment: Antibacterial activity against Pseudomonas aeruginosa PAO1 after 20 hrs in the presence of PMBN by broth microdilution method; type: functional; conditions: PAO1, 20 h; summary of the method: as §4
[33] = test system: Klebsiella pneumoniae; experiment: Ratio of MIC for Klebsiella pneumoniae NCTC 13368 in absence of Pa-beta-N to MIC for Klebsiella pneumoniae NCTC 13368 in presence of Pa-beta-N; type: functional; summary of the method: as §2
[34] = test system: Acinetobacter baumannii; experiment: Antibacterial activity against Acinetobacter baumannii ATCC 17978 after 20 hrs by broth microdilution method; type: functional; conditions: ATCC 17978, 20 h; summary of the method: as §4
[35] = test system: Acinetobacter baumannii; experiment: Antibacterial activity against Acinetobacter baumannii ATCC 17978 after 20 hrs in the presence of Pa-beta-N and magnesium ions by broth microdilution method; type: functional; conditions: ATCC 17978, 20 h; summary of the method: as §4
[36] = test system: Acinetobacter baumannii; experiment: Antibacterial activity against Acinetobacter baumannii AYE after 20 hrs by broth microdilution method; type: functional; summary of the method: as §4
[37] = test system: Acinetobacter baumannii; experiment: Ratio of MIC for Acinetobacter baumannii AYE in absence of Pa-beta-N to MIC for Acinetobacter baumannii AYE in presence of Pa-beta-N; type: functional; summary of the method: as §2
[38] = test system: Staphylococcus aureus; experiment: Inhibition of Staphylococcus aureus DNA gyrase assessed as reduction in pNO1 supercoiling at 0.5 ug/mL by fluorescent dye-based assay
Summary of the method: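 Supercoiling plate assay run per the kit instructions. S. aureus gyrase was incubated with compound and plasmid pNO1. Negatively supercoiled plasmid was captured by a triplex-forming oligonucleotide, stained with a fluorescent dye and read by fluorescence (excitation 485 nm). Percent inhibition was reported.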

[39] = Stabilization of FAM/TAMRA-labeled AT-rich DNA duplex (unknown origin) assessed as change in melting temperature at 1 uM by FRET-based assay; summary of the method: as §6
[40] = test system: Acinetobacter baumannii; experiment: Antibacterial activity against Acinetobacter baumannii AYE after 20 hrs in the presence of Pa-beta-N and magnesium ions by broth microdilution method; type: functional; summary of the method: as §4
[41] = test system: Klebsiella pneumoniae; experiment: Ratio of MIC for Klebsiella pneumoniae NCTC 13368 in absence of PMBN to MIC for Klebsiella pneumoniae NCTC 13368 in presence of PMBN; type: functional; summary of the method: as §3

Question: For Cc1nc2ccc(C(=O)Nc3cccc(-c4ccc(-n5c(C)nc6cc(C(=O)NCCCN(C)C)ccc65)nc4)c3)cc2[nH]1, which MIC [1] is on record?
Answer: 0.25 µg/mL (≈ 0.426 µM)

Question: And the Ratio [2]?
Answer: 2 - 4

Question: What about the Ratio [3] of the same compound?
Answer: 2

Question: What about the MIC [4] of the same compound?
Answer: > 32 µg/mL

Question: And the Time [5]?
Answer: 2 h

Question: And the MIC [6]?
Answer: 0.5 µg/mL (≈ 0.852 µM)

Question: What about the MIC [7] of the same compound?
Answer: 32 µg/mL

Question: What about the viability at 24 h, 25 µM [8] of the same compound?
Answer: > 98%

Question: And the Ratio [9]?
Answer: >16

Question: What about the MIC [10] of the same compound?
Answer: 8 µg/mL

Question: What about the MIC [11] of the same compound?
Answer: 8 µg/mL

Question: What about the MIC [12] of the same compound?
Answer: 0.5 µg/mL (≈ 0.852 µM)

Question: What about the Ratio [13] of the same compound?
Answer: >16

Question: And the MIC [14]?
Answer: 8 µg/mL

Question: And the MIC [15]?
Answer: 16 to 32 µg/mL

Question: What about the MIC [16] of the same compound?
Answer: 4 µg/mL

Question: And the MIC [17]?
Answer: 2 µg/mL (≈ 3.41 µM)

Question: What about the Ratio [18] of the same compound?
Answer: 2 - 4

Question: What about the MIC [19] of the same compound?
Answer: 16 µg/mL

Question: And the MIC [20]?
Answer: > 32 µg/mL

Question: And the MIC [21]?
Answer: 0.25 µg/mL (≈ 0.426 µM)

Question: What about the deltaTm [22] of the same compound?
Answer: 2.1 °C

Question: And the MIC [23]?
Answer: 0.5 µg/mL (≈ 0.852 µM)

Question: And the MIC [24]?
Answer: > 32 µg/mL

Question: What about the MIC [25] of the same compound?
Answer: > 32 µg/mL

Question: And the MIC [26]?
Answer: 32 µg/mL (≈ 54.5 µM)

Question: What about the Ratio [27] of the same compound?
Answer: 2

Question: And the MIC [28]?
Answer: 8 µg/mL

Question: What about the Ratio [29] of the same compound?
Answer: >=4

Question: And the Time [30]?
Answer: 2 h

Question: And the Ratio [31]?
Answer: 4

Question: And the MIC [32]?
Answer: 4 µg/mL

Question: And the Ratio [33]?
Answer: 2 - 4

Question: What about the MIC [34] of the same compound?
Answer: 16 µg/mL (≈ 27.3 µM)

Question: What about the MIC [35] of the same compound?
Answer: 8 µg/mL

Question: What about the MIC [36] of the same compound?
Answer: 16 µg/mL (≈ 27.3 µM)

Question: And the Ratio [37]?
Answer: 2 - 4

Question: And the inhibition [38]?
Answer: 65.2%

Question: What about the deltaTm [39] of the same compound?
Answer: 0.4 °C

Question: What about the MIC [40] of the same compound?
Answer: 8 µg/mL

Question: What about the Ratio [41] of the same compound?
Answer: 4
